Tested on: U2OS
Assay: Multiplex assay against U2OS
Type: toxicity, cell-based
Conditions: human
In short: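 At seeding, live cells were stained with Hoechst33342, BioTracker Green Microtubule Cytoskeleton Dye, MitoTracker Red and Annexin V Alexa Fluor 680. After compound addition they were imaged on a CQ1 microscope at 37°C and 5% CO2, and CellPathfinder machine-learning gating sorted them into Hoechst high-intensity objects or normal cells, with normal cells further split into healthy, pyknosed or fragmented nuclei and pyknosed cells into mitotic or apoptotic. Tubulin, mitochondrial-mass and membrane-permeability phenotypes are given as per cents of cells with healthy nuclei.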

[1] = 12 h, 1 µM, compound concentration 1 uM, replicate 1
[2] = 12 h, 1 µM, compound concentration 1 uM, replicate 2
[3] = 12 h, 10 µM, compound concentration 10 uM, replicate 1
[4] = 12 h, 10 µM, compound concentration 10 uM, replicate 2
[5] = 24 h, 1 µM, compound concentration 1 uM, replicate 1
[6] = 24 h, 1 µM, compound concentration 1 uM, replicate 2
[7] = 24 h, 10 µM, compound concentration 10 uM, replicate 1
[8] = 24 h, 10 µM, compound concentration 10 uM, replicate 2
[9] = 48 h, 1 µM, compound concentration 1 uM, replicate 1
[10] = 48 h, 1 µM, compound concentration 1 uM, replicate 2
[11] = 48 h, 10 µM, compound concentration 10 uM, replicate 1
[12] = 48 h, 10 µM, compound concentration 10 uM, replicate 2

SMILES: O=C(Nc1cccnn1)N1CCC(=Cc2cccc(Oc3ccc(C(F)(F)F)cn3)c2)CC1
- Population Apoptotic (%) [1]: 36%
- Population Fragmented Nuclei (%) [1]: 1%
- Population Healthy Nuclei (%) [1]: 87%
- Population Hoechst High Intensity Objects (%) [1]: 3%
- Population Membrane Permeable-Phenotype (%) [1]: 33%
- Population Mitochondria Different-Phenotype (%) [1]: 5%
- Population Mitotic Cells (%) [1]: 63%
- Population Normal (%) [1]: 96%
- Population Pyknosed Nuclei (%) [1]: 10%
- Population Tubulin-Different-Phenotype (%) [1]: 26%
- Total Cell Count [1]: 187
- Population Apoptotic (%) [2]: 14%
- Population Fragmented Nuclei (%) [2]: 13%
- Population Healthy Nuclei (%) [2]: 78%
- Population Hoechst High Intensity Objects (%) [2]: 16%
- Population Membrane Permeable-Phenotype (%) [2]: 30%
- Population Mitochondria Different-Phenotype (%) [2]: 24%
- Population Mitotic Cells (%) [2]: 85%
- Population Normal (%) [2]: 83%
- Population Pyknosed Nuclei (%) [2]: 7%
- Population Tubulin-Different-Phenotype (%) [2]: 18%
- Total Cell Count [2]: 101
- Population Apoptotic (%) [3]: 83%
- Population Fragmented Nuclei (%) [3]: 4%
- Population Healthy Nuclei (%) [3]: 92%
- Population Hoechst High Intensity Objects (%) [3]: 3%
- Population Membrane Permeable-Phenotype (%) [3]: 8%
- Population Mitochondria Different-Phenotype (%) [3]: 22%
- Population Mitotic Cells (%) [3]: 16%
- Population Normal (%) [3]: 96%
- Population Pyknosed Nuclei (%) [3]: 3%
- Population Tubulin-Different-Phenotype (%) [3]: 22%
- Total Cell Count [3]: 311
- Population Apoptotic (%) [4]: 0%
- Population Fragmented Nuclei (%) [4]: 8%
- Population Healthy Nuclei (%) [4]: 91%
- Population Hoechst High Intensity Objects (%) [4]: 15%
- Population Membrane Permeable-Phenotype (%) [4]: 12%
- Population Mitochondria Different-Phenotype (%) [4]: 24%
- Population Mitotic Cells (%) [4]: 0%
- Population Normal (%) [4]: 84%
- Population Pyknosed Nuclei (%) [4]: 0%
- Population Tubulin-Different-Phenotype (%) [4]: 16%
- Total Cell Count [4]: 336
- Population Apoptotic (%) [5]: 18%
- Population Fragmented Nuclei (%) [5]: 2%
- Population Healthy Nuclei (%) [5]: 83%
- Population Hoechst High Intensity Objects (%) [5]: 2%
- Population Membrane Permeable-Phenotype (%) [5]: 21%
- Population Mitochondria Different-Phenotype (%) [5]: 11%
- Population Mitotic Cells (%) [5]: 81%
- Population Normal (%) [5]: 97%
- Population Pyknosed Nuclei (%) [5]: 14%
- Population Tubulin-Different-Phenotype (%) [5]: 17%
- Total Cell Count [5]: 250
- Population Apoptotic (%) [6]: 27%
- Population Fragmented Nuclei (%) [6]: 10%
- Population Healthy Nuclei (%) [6]: 79%
- Population Hoechst High Intensity Objects (%) [6]: 14%
- Population Membrane Permeable-Phenotype (%) [6]: 19%
- Population Mitochondria Different-Phenotype (%) [6]: 22%
- Population Mitotic Cells (%) [6]: 72%
- Population Normal (%) [6]: 85%
- Population Pyknosed Nuclei (%) [6]: 10%
- Population Tubulin-Different-Phenotype (%) [6]: 11%
- Total Cell Count [6]: 114
- Population Apoptotic (%) [7]: 33%
- Population Fragmented Nuclei (%) [7]: 2%
- Population Healthy Nuclei (%) [7]: 95%
- Population Hoechst High Intensity Objects (%) [7]: 3%
- Population Membrane Permeable-Phenotype (%) [7]: 5%
- Population Mitochondria Different-Phenotype (%) [7]: 20%
- Population Mitotic Cells (%) [7]: 66%
- Population Normal (%) [7]: 96%
- Population Pyknosed Nuclei (%) [7]: 2%
- Population Tubulin-Different-Phenotype (%) [7]: 26%
- Total Cell Count [7]: 221
- Population Apoptotic (%) [8]: 83%
- Population Fragmented Nuclei (%) [8]: 4%
- Population Healthy Nuclei (%) [8]: 89%
- Population Hoechst High Intensity Objects (%) [8]: 7%
- Population Membrane Permeable-Phenotype (%) [8]: 8%
- Population Mitochondria Different-Phenotype (%) [8]: 31%
- Population Mitotic Cells (%) [8]: 16%
- Population Normal (%) [8]: 92%
- Population Pyknosed Nuclei (%) [8]: 5%
- Population Tubulin-Different-Phenotype (%) [8]: 14%
- Total Cell Count [8]: 231

SMILES: CCOC(=O)c1c(C)[nH]c2ccc3c(c12)CN1CCc2cc(OC)ccc2C1O3 (stereo unspecified)
- Population Apoptotic (%) [1]: 72%
- Population Fragmented Nuclei (%) [1]: 9%
- Population Healthy Nuclei (%) [1]: 81%
- Population Hoechst High Intensity Objects (%) [1]: 5%
- Population Membrane Permeable-Phenotype (%) [1]: 6%
- Population Mitochondria Different-Phenotype (%) [1]: 78%
- Population Mitotic Cells (%) [1]: 27%
- Population Normal (%) [1]: 94%
- Population Pyknosed Nuclei (%) [1]: 8%
- Population Tubulin-Different-Phenotype (%) [1]: 72%
- Total Cell Count [1]: 123
- Population Apoptotic (%) [2]: 9%
- Population Healthy Nuclei (%) [2]: 76%
- Population Hoechst High Intensity Objects (%) [2]: 9%
- Population Membrane Permeable-Phenotype (%) [2]: 3%
- Population Mitochondria Different-Phenotype (%) [2]: 70%
- Population Mitotic Cells (%) [2]: 90%
- Population Normal (%) [2]: 90%
- Population Pyknosed Nuclei (%) [2]: 14%
- Population Tubulin-Different-Phenotype (%) [2]: 62%
- Total Cell Count [2]: 65
- Population Apoptotic (%) [3]: 73%
- Population Fragmented Nuclei (%) [3]: 9%
- Population Healthy Nuclei (%) [3]: 68%
- Population Hoechst High Intensity Objects (%) [3]: 5%
- Population Membrane Permeable-Phenotype (%) [3]: 68%
- Population Mitotic Cells (%) [3]: 26%
- Population Normal (%) [3]: 94%
- Total Cell Count [3]: 135
- Population Apoptotic (%) [4]: 80%
- Population Fragmented Nuclei (%) [4]: 2%
- Population Healthy Nuclei (%) [4]: 75%
- Population Hoechst High Intensity Objects (%) [4]: 11%
- Population Membrane Permeable-Phenotype (%) [4]: 70%
- Population Mitochondria Different-Phenotype (%) [4]: 100%
- Population Mitotic Cells (%) [4]: 20%
- Population Normal (%) [4]: 88%
- Population Pyknosed Nuclei (%) [4]: 22%
- Population Tubulin-Different-Phenotype (%) [4]: 100%
- Total Cell Count [4]: 84
- Population Apoptotic (%) [5]: 41%
- Population Fragmented Nuclei (%) [5]: 8%
- Population Healthy Nuclei (%) [5]: 79%
- Population Hoechst High Intensity Objects (%) [5]: 5%
- Population Membrane Permeable-Phenotype (%) [5]: 3%
- Population Mitochondria Different-Phenotype (%) [5]: 68%
- Population Mitotic Cells (%) [5]: 58%
- Population Normal (%) [5]: 94%
- Population Pyknosed Nuclei (%) [5]: 12%
- Population Tubulin-Different-Phenotype (%) [5]: 40%
- Total Cell Count [5]: 127
- Population Apoptotic (%) [6]: 8%
- Population Fragmented Nuclei (%) [6]: 9%
- Population Healthy Nuclei (%) [6]: 75%
- Population Membrane Permeable-Phenotype (%) [6]: 1%
- Population Mitochondria Different-Phenotype (%) [6]: 58%
- Population Mitotic Cells (%) [6]: 91%
- Population Pyknosed Nuclei (%) [6]: 14%
- Population Tubulin-Different-Phenotype (%) [6]: 35%
- Total Cell Count [6]: 65
- Population Apoptotic (%) [7]: 90%
- Population Fragmented Nuclei (%) [7]: 13%
- Population Healthy Nuclei (%) [7]: 49%
- Population Hoechst High Intensity Objects (%) [7]: 4%
- Population Membrane Permeable-Phenotype (%) [7]: 78%
- Population Mitochondria Different-Phenotype (%) [7]: 100%
- Population Mitotic Cells (%) [7]: 9%
- Population Normal (%) [7]: 95%
- Population Pyknosed Nuclei (%) [7]: 37%
- Population Tubulin-Different-Phenotype (%) [7]: 100%
- Total Cell Count [7]: 143
- Population Apoptotic (%) [8]: 89%
- Population Fragmented Nuclei (%) [8]: 6%
- Population Healthy Nuclei (%) [8]: 52%
- Population Hoechst High Intensity Objects (%) [8]: 11%
- Population Membrane Permeable-Phenotype (%) [8]: 83%
- Population Mitotic Cells (%) [8]: 10%
- Population Normal (%) [8]: 88%
- Population Pyknosed Nuclei (%) [8]: 41%
- Total Cell Count [8]: 87
- Population Apoptotic (%) [9]: 44%
- Population Fragmented Nuclei (%) [9]: 7%
- Population Healthy Nuclei (%) [9]: 83%
- Population Hoechst High Intensity Objects (%) [9]: 2%
- Population Membrane Permeable-Phenotype (%) [9]: 1%
- Population Mitochondria Different-Phenotype (%) [9]: 22%
- Population Mitotic Cells (%) [9]: 55%
- Population Normal (%) [9]: 97%
- Population Pyknosed Nuclei (%) [9]: 9%
- Population Tubulin-Different-Phenotype (%) [9]: 13%
- Total Cell Count [9]: 115
- Population Apoptotic (%) [10]: 41%
- Population Fragmented Nuclei (%) [10]: 8%
- Population Healthy Nuclei (%) [10]: 81%
- Population Hoechst High Intensity Objects (%) [10]: 7%
- Population Membrane Permeable-Phenotype (%) [10]: 9%
- Population Mitochondria Different-Phenotype (%) [10]: 27%
- Population Mitotic Cells (%) [10]: 58%
- Population Normal (%) [10]: 92%
- Population Pyknosed Nuclei (%) [10]: 10%
- Population Tubulin-Different-Phenotype (%) [10]: 19%
- Total Cell Count [10]: 67
- Population Apoptotic (%) [11]: 100%
- Population Fragmented Nuclei (%) [11]: 13%
- Population Healthy Nuclei (%) [11]: 50%
- Population Hoechst High Intensity Objects (%) [11]: 6%
- Population Membrane Permeable-Phenotype (%) [11]: 88%
- Population Mitotic Cells (%) [11]: 0%
- Population Normal (%) [11]: 93%
- Population Pyknosed Nuclei (%) [11]: 35%
- Population Tubulin-Different-Phenotype (%) [11]: 100%
- Total Cell Count [11]: 196
- Population Apoptotic (%) [12]: 84%
- Population Fragmented Nuclei (%) [12]: 14%
- Population Healthy Nuclei (%) [12]: 45%
- Population Hoechst High Intensity Objects (%) [12]: 14%
- Population Membrane Permeable-Phenotype (%) [12]: 81%
- Population Mitochondria Different-Phenotype (%) [12]: 100%
- Population Mitotic Cells (%) [12]: 15%
- Population Normal (%) [12]: 85%
- Population Pyknosed Nuclei (%) [12]: 39%
- Population Tubulin-Different-Phenotype (%) [12]: 95%
- Total Cell Count [12]: 121
